Values after ≈ are worked out from the molar mass of the structure shown. Active and inactive are the calls of the source. No cut-off for these calls is given here.
What was measured:
[1] = test system: Scedosporium boydii; test: Antifungal activity against Scedosporium boydii FMR 6694 infected in immunosuppressed OF1 mouse assessed as reduction in kidney fungal burden at 20 mg/kg, po BID administered 24 hrs postinfection for 10 days measured after 20 days; format: functional, organism-based; design: dose 20 mg/kg
[2] = test system: Scedosporium boydii; test: Antifungal activity against Scedosporium boydii FMR 6694 infected in immunosuppressed OF1 mouse assessed as reduction in brain fungal burden at 20 mg/kg, po BID administered 24 hrs postinfection for 10 days measured after 20 days; format: functional, organism-based; design: dose 20 mg/kg
[3] = test system: Scedosporium apiospermum; test: Antifungal activity against Scedosporium apiospermum CBS 117407 infected in immunosuppressed OF1 mouse assessed as prolonged survival of mouse at 20 mg/kg, po BID administered 24 hrs postinfection for 10 days measured after 20 days; format: functional, organism-based; design: dose 20 mg/kg
How it was run: (§1)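 Male OF1 mice, groups of 10, immunosuppressed 1 day before infection with cyclophosphamide 200 mg/kg i.p. plus 5-fluorouracil 150 mg/kg i.v. Infected i.v. via tail vein with 1 × 10^4 CFU in 0.2 ml saline. Oral treatment began 24 h post-challenge for 10 days. Mice checked daily for 20 days. Survival by Kaplan-Meier, compared by log rank test.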

[4] = Antifungal activity against Scedosporium aurantiacum CBS 116910 infected in immunosuppressed OF1 mouse assessed as prolonged survival of mouse at 10 mg/kg, po BID administered 24 hrs postinfection for 10 days measured after 20 days; format: functional, organism-based; design: dose 10 mg/kg; how it was run: as §1
[5] = test system: Scedosporium boydii; test: Antifungal activity against Scedosporium boydii FMR 6694 infected in immunosuppressed OF1 mouse assessed as prolonged survival of mouse at 10 mg/kg, po BID administered 24 hrs postinfection for 10 days measured after 20 days; format: functional, organism-based; design: dose 10 mg/kg; how it was run: as §1
[6] = test system: Scedosporium apiospermum; test: Antifungal activity against Scedosporium apiospermum CBS 117407 infected in immunosuppressed OF1 mouse assessed as reduction in kidney fungal burden at 10 mg/kg, po BID administered 24 hrs postinfection for 10 days measured after 20 days; format: functional, organism-based; design: dose 10 mg/kg
[7] = test system: Scedosporium apiospermum; test: Antifungal activity against Scedosporium apiospermum CBS 117407 infected in immunosuppressed OF1 mouse assessed as prolonged survival of mouse at 10 mg/kg, po BID administered 24 hrs postinfection for 10 days measured after 20 days; format: functional, organism-based; design: dose 10 mg/kg; how it was run: as §1
[8] = test system: Scedosporium boydii; test: Antifungal activity against Scedosporium boydii FMR 8627 infected in immunosuppressed OF1 mouse assessed as reduction in brain fungal burden at 20 mg/kg, po BID administered 24 hrs postinfection for 10 days measured after 20 days; format: functional, organism-based; design: dose 20 mg/kg
[9] = test system: Scedosporium aurantiacum; test: Antifungal activity against Scedosporium aurantiacum CBS 116910 infected in immunosuppressed OF1 mouse assessed as reduction in kidney fungal burden at 10 mg/kg, po BID administered 24 hrs postinfection for 10 days measured after 20 days; format: functional, organism-based; design: dose 10 mg/kg
[10] = Antifungal activity against Scedosporium aurantiacum IHEM 15458 by broth dilution method; format: functional
[11] = test system: Scedosporium apiospermum; test: Antifungal activity against Scedosporium apiospermum IHEM 14464 infected in immunosuppressed OF1 mouse assessed as prolonged survival of mouse at 10 mg/kg, po BID administered 24 hrs postinfection for 10 days measured after 20 days; format: functional, organism-based; design: dose 10 mg/kg; how it was run: as §1
[12] = test system: Scedosporium apiospermum; test: Antifungal activity against Scedosporium apiospermum IHEM 14464 infected in immunosuppressed OF1 mouse assessed as reduction in kidney fungal burden at 20 mg/kg, po BID administered 24 hrs postinfection for 10 days measured after 20 days; format: functional, organism-based; design: dose 20 mg/kg
[13] = test system: Scedosporium aurantiacum; test: Antifungal activity against Scedosporium aurantiacum IHEM 15458 infected in immunosuppressed OF1 mouse assessed as reduction in kidney fungal burden at 20 mg/kg, po BID administered 24 hrs postinfection for 10 days measured after 20 days; format: functional, organism-based; design: dose 20 mg/kg
[14] = test system: Scedosporium aurantiacum; test: Antifungal activity against Scedosporium aurantiacum CBS 116910 infected in immunosuppressed OF1 mouse assessed as reduction in brain fungal burden at 20 mg/kg, po BID administered 24 hrs postinfection for 10 days measured after 20 days; format: functional, organism-based; design: dose 20 mg/kg
[15] = test system: Scedosporium boydii; test: Antifungal activity against Scedosporium boydii FMR 6694 by broth dilution method; format: functional
[16] = test system: Scedosporium apiospermum; test: Antifungal activity against Scedosporium apiospermum IHEM 14464 infected in immunosuppressed OF1 mouse assessed as reduction in brain fungal burden at 20 mg/kg, po BID administered 24 hrs postinfection for 10 days measured after 20 days; format: functional, organism-based; design: dose 20 mg/kg
[17] = test system: Scedosporium apiospermum; test: Antifungal activity against Scedosporium apiospermum CBS 117407 infected in immunosuppressed OF1 mouse assessed as reduction in brain fungal burden at 40 mg/kg, po BID administered 24 hrs postinfection for 10 days measured after 20 days; format: functional, organism-based; design: dose 40 mg/kg
[18] = test system: Scedosporium aurantiacum; test: Antifungal activity against Scedosporium aurantiacum IHEM 15458 infected in immunosuppressed OF1 mouse assessed as reduction in brain fungal burden at 20 mg/kg, po BID administered 24 hrs postinfection for 10 days measured after 20 days; format: functional, organism-based; design: dose 20 mg/kg
[19] = Antifungal activity against Scedosporium aurantiacum CBS 116910 by broth dilution method; format: functional
[20] = test system: Scedosporium boydii; test: Antifungal activity against Scedosporium boydii FMR 6694 infected in immunosuppressed OF1 mouse assessed as prolonged survival of mouse at 20 mg/kg, po BID administered 24 hrs postinfection for 10 days measured after 20 days; format: functional, organism-based; design: dose 20 mg/kg; how it was run: as §1
[21] = test system: Scedosporium apiospermum; test: Antifungal activity against Scedosporium apiospermum CBS 117407 by broth dilution method; format: functional
[22] = test system: Scedosporium apiospermum; test: Antifungal activity against Scedosporium apiospermum IHEM 14464 by broth dilution method; format: functional
[23] = test system: Scedosporium aurantiacum; test: Antifungal activity against Scedosporium aurantiacum IHEM 15458 infected in immunosuppressed OF1 mouse assessed as reduction in kidney fungal burden at 10 mg/kg, po BID administered 24 hrs postinfection for 10 days measured after 20 days; format: functional, organism-based; design: dose 10 mg/kg
[24] = test system: Scedosporium boydii; test: Antifungal activity against Scedosporium boydii FMR 8627 by broth dilution method; format: functional
[25] = Antifungal activity against Scedosporium aurantiacum IHEM 15458 infected in immunosuppressed OF1 mouse assessed as prolonged survival of mouse at 20 mg/kg, po BID administered 24 hrs postinfection for 10 days measured after 20 days; format: functional, organism-based; design: dose 20 mg/kg; how it was run: as §1
[26] = test system: Scedosporium aurantiacum; test: Antifungal activity against Scedosporium aurantiacum CBS 116910 infected in immunosuppressed OF1 mouse assessed as reduction in brain fungal burden at 40 mg/kg, po BID administered 24 hrs postinfection for 10 days measured after 20 days; format: functional, organism-based; design: dose 40 mg/kg
[27] = test system: Scedosporium boydii; test: Antifungal activity against Scedosporium boydii FMR 6694 infected in immunosuppressed OF1 mouse assessed as reduction in brain fungal burden at 40 mg/kg, po BID administered 24 hrs postinfection for 10 days measured after 20 days; format: functional, organism-based; design: dose 40 mg/kg
[28] = test system: Scedosporium boydii; test: Antifungal activity against Scedosporium boydii FMR 8627 infected in immunosuppressed OF1 mouse assessed as prolonged survival of mouse at 20 mg/kg, po BID administered 24 hrs postinfection for 10 days measured after 20 days; format: functional, organism-based; design: dose 20 mg/kg
How it was run: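 Male OF1 mice were immunosuppressed 1 day before infection with cyclophosphamide 200 mg/kg i.p. plus 5-fluorouracil 150 mg/kg i.v. They were infected i.v. via a lateral tail vein with 1 × 10^4 CFU/mouse in 0.2 ml saline. Oral dosing was 10 or 20 mg/kg twice daily, or 20 or 40 mg/kg once daily (those mice and controls drank grapefruit juice from day −3). Dosing ran 24 h post-challenge for 10 days; 10 mice/group; observed daily to day 20; Kaplan-Meier with log rank test.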

[29] = test system: Scedosporium apiospermum; test: Antifungal activity against Scedosporium apiospermum CBS 117407 infected in immunosuppressed OF1 mouse assessed as reduction in kidney fungal burden at 20 mg/kg, po BID administered 24 hrs postinfection for 10 days measured after 20 days; format: functional, organism-based; design: dose 20 mg/kg

## CC[C@@H]([C@H](C)O)n1ncn(-c2ccc(N3CCN(c4ccc(OC[C@@H]5CO[C@@](Cn6cncn6)(c6ccc(F)cc6F)C5)cc4)CC3)cc2)c1=O [POSACONAZOLE]
[1]
  Activity: inactive
[2]
  Activity: inactive
[3]
  Activity: Active
[4]
  Activity: Active
[5]
  Activity: Active
[6]
  Activity: Active
[7]
  Activity: Active
[8]
  Activity: Active
[9]
  Activity: Active
[10]
  MIC: 2 µg/mL (≈ 2.85 µM)
[11]
  Activity: Active
[12]
  Activity: Active
[13]
  Activity: Active
[14]
  Activity: Active
[15]
  MIC: 1 µg/mL (≈ 1.43 µM)
[16]
  Activity: Active
[17]
  Activity: Active
[18]
  Activity: Active
[19]
  MIC: 32 µg/mL (≈ 45.7 µM)
[20]
  Activity: Active
[21]
  MIC: 1 µg/mL (≈ 1.43 µM)
[22]
  MIC: 0.5 µg/mL (≈ 0.713 µM)
[23]
  Activity: Active
[24]
  MIC: 1 µg/mL (≈ 1.43 µM)
[25]
  Activity: Active
[26]
  Activity: Active
[27]
  Activity: inactive
[28]
  Activity: Active
[29]
  Activity: Active
